Laboratory results published in ChEMBL document CHEMBL1649062, “Integration of lead optimization with crystallography for a membrane-bound ion channel target: discovery of a new class of AMPA receptor positive allosteric modulators” (J Med Chem, 2011).
≈ marks a conversion by molar mass, not a printed value. Calls of active or inactive are those of the source.

Legend:
Glutamate receptor 2 [1] = biological target: T1, Glutamate receptor 2 (Homo sapiens, UniProt P42262); assay: Allosteric modulation of human recombinant GluA2 receptor flip isoform expressed in HEK293 cells assessed as potentiation of glutamate-induced calcium influx by Fluo-4/FLIPR method; assay type: cell-based
Outline: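 Stable GluA2 flip (unedited) cell line grown in DMEM/F12 with 10% FBS and seeded to confluence 2-3 days before use. Cells washed in HEPES buffer (pH 7.3) and loaded with 2 μM Fluo-4 AM for 60 min at room temperature. On FLIPR, compound was added 5 min before 100 μM glutamate. pEC50 and asymptotic maximum are relative to the maximal response to cyclothiazide, n ≥ 3.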

Brain [2] = assay: Brain tissue binding in rat at 3 mg/kg, po; assay type: ADME, organism-based; design: dose 3 mg/kg, route oral; settings: in vivo
[3] = Apparent permeability of the compound; assay type: ADME; settings: not told
Outline: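 Artificial membrane permeability: donor holds 10 mM sample in pH 7.05 phosphate buffer with 0.5% hydroxypropylcyclodextrin. Membrane is 1.8% phosphatidylcholine and 1% cholesterol in decane. Donor and acceptor concentrations measured by LCMS after 3 h at room temperature; permeability expressed in nm/s.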

Cytochrome P450 3A4 = Cytochrome P450 3A4 (Homo sapiens, UniProt P08684); assay: Inhibition of human CYP3A4 by fluorescence assay; assay type: ADME
Outline: (§1)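 Recombinant human CYP bactosomes (0.1 mg/mL) in 50 mM potassium phosphate pH 7.4, preincubated 10 min at 37 °C with test compound (0.1-10 μM, 7 concentrations) and fluorogenic substrate. Substrates: ethoxyresorufin 0.5 μM (1A2), FCA 50 μM (2C9), BMC 10 μM (2C19), MMC 10 μM (2D6), DEF 1 μM or 7-BQ 25 μM (3A4). Reaction started with NADPH regenerating system; metabolite formation read over 10 min. IC50 from percent of control rate; miconazole control; triplicate.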

Cytochrome P450 1A2 = biological target: T2, Cytochrome P450 1A2 (Homo sapiens, UniProt P05177); assay: Inhibition of human CYP1A2 by fluorescence assay; assay type: ADME; outline: as §1
T2 sequence (P05177 whole entry): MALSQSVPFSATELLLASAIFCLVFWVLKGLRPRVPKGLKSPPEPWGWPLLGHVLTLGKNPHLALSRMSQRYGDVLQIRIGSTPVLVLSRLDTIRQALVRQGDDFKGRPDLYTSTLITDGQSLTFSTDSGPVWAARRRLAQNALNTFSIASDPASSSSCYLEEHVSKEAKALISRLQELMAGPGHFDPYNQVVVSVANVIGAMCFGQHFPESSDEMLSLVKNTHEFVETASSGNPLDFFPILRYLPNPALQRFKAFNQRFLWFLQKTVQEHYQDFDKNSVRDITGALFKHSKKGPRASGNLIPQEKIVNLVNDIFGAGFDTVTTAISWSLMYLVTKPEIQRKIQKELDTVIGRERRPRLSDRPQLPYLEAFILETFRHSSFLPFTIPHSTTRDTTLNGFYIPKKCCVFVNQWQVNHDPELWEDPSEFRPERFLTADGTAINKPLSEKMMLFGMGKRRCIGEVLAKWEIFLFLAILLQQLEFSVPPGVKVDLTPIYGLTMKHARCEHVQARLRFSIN

[4] = Plasma protein binding in rat at 3 mg/kg, po; assay type: ADME, organism-based; design: dose 3 mg/kg, route oral; settings: read-out: PPB (converted)
[5] = Cmax in rat blood at 3 mg/kg, po; assay type: ADME, organism-based; design: dose 3 mg/kg, route oral; settings: whole blood
[6] = Distribution coefficient, log D of the compound at pH 7.4; assay type: physicochemical; settings: octanol/water
Cytochrome P450 2C19 = Cytochrome P450 2C19 (Homo sapiens, UniProt P33261); assay: Inhibition of human CYP2C19 by fluorescence assay; assay type: ADME; outline: as §1
[7] = AUC (0 to t) in rat blood at 3 mg/kg, po; assay type: ADME, organism-based; design: dose 3 mg/kg, route oral; settings: whole blood
Cytochrome P450 2D6 = Cytochrome P450 2D6 (Homo sapiens, UniProt P10635); assay: Inhibition of human CYP2D6 by fluorescence assay; assay type: ADME; outline: as §1
Cytochrome P450 2C9 = Cytochrome P450 2C9 (Homo sapiens, UniProt P11712); assay: Inhibition of human CYP2C9 by fluorescence assay; assay type: ADME; outline: as §1
[8] = Kinetic solubility of the compound in phosphate buffered saline of pH 7.4; assay type: physicochemical
Outline: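 Kinetic solubility: 10 mM DMSO stock, 5 μL diluted to 100 μL with pH 7.4 phosphate-buffered saline, equilibrated 1 h at room temperature, filtered, filtrate quantified by calibrated flow-injection chemiluminescent nitrogen detection.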

Glutamate receptor 2 [9] = biological target: T1, Glutamate receptor 2; assay: Allosteric modulation of human recombinant GluA2 receptor flip isoform expressed in HEK293 cells assessed as potentiation of glutamate-induced calcium influx by Fluo-4/FLIPR method relative to cyclothiazide; assay type: cell-based
Outline: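 Stable GluA2 flip (unedited) cells seeded to confluence 2-3 days before assay; washed in HEPES buffer (145 NaCl, 5 KCl, 2 CaCl2, 1 MgCl2, 5.5 glucose, pH 7.3), loaded with 2 μM Fluo4-AM 60 min at room temperature. FLIPR dual addition: compound 5 min before 100 μM glutamate; fluorescence rise expressed against maximal cyclothiazide response, fitted pEC50 and Asym max; n ≥ 3.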

[10] = Blood Clearance in rat at 3 mg/kg, po; assay type: ADME, organism-based; design: dose 3 mg/kg, route oral; settings: whole blood
Outline: (§2)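 Rats dosed orally at 3 mg/kg; blood sampled via the hepatic portal vein and heart. Estimated clearance derived from in vivo hepatic extraction, taking rat liver blood flow as 85 (mL/min)/kg.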

[11] = Inhibition of human CYP450 by fluorescence assay; assay type: ADME
Outline: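 Recombinant human CYP1A2, 2C9, 2C19, 2D6 and 3A4 bactosomes (0.1 mg/mL protein) preincubated 10 min at 37 °C in 50 mM potassium phosphate pH 7.4 with test compound (0.1–10 μM, methanol 3–4.5% final) and fluorogenic probe: ethoxyresorufin 0.5 μM (1A2), FCA 50 μM (2C9), BMC 10 μM (2C19), MMC 10 μM (2D6), DEF 1 μM or 7-BQ 25 μM (3A4). NADPH-regenerating system added; fluorescent metabolite read 10 min; rate as % control; IC50 fitted; triplicate.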

[12] = Distribution coefficient, log D of the compound; assay type: physicochemical; settings: octanol/water
Brain [13] = assay: Drug level in Lister Hooded rat assessed per gram of tissue at 150 mg/kg, ip; assay type: ADME, organism-based; design: dose 150 mg/kg, route intraperitoneal; settings: in vivo
Outline: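 Male Lister Hooded rats pretreated 30 min before the maximal electroshock threshold test with compound or saline vehicle; picrotoxin served as positive control. Corneal current applied, CC50 about 60-70 mA, 0.1 ms. Brain levels measured in satellite rats sampled immediately after testing.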

[14] = Cmax in rat at 3 mg/kg, po; assay type: ADME, organism-based; design: dose 3 mg/kg, route oral; settings: in vivo
[15] = Clearance in rat at 3 mg/kg, po; assay type: ADME, organism-based; design: dose 3 mg/kg, route oral; settings: in vivo; outline: as §2
in vivo = settings: rat, brain and blood, po, 3 mg/kg
Rattus norvegicus [16] = assay: Neurotoxicity in Lister Hooded rat assessed proconvulsant effect at 150 mg/kg, ip by MEST test; assay type: toxicity, organism-based; design: dose 150 mg/kg, route intraperitoneal; settings: in vivo
Outline: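 Male Lister Hooded rats pretreated with compound, saline vehicle or picrotoxin 30 min before corneal electroshock (CC50 about 60–70 mA, 0.1 ms); tonic and tonic-clonic seizure threshold scored; brain concentrations taken from satellite rats sampled right after testing.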

[17] = AUC ( 0 to t) in rat at 3 mg/kg, po; assay type: ADME, organism-based, Plasma; design: dose 3 mg/kg, route oral; settings: plasma
Rattus norvegicus [18] = assay: Cognitive enhancing effect in Wistar rat assessed as reversal of scopolamine-induced amnesic deficit at 10 to 30 mg/kg, ip by passive avoidance test

Sequence of Cytochrome P450 2C9 (P11712 whole entry): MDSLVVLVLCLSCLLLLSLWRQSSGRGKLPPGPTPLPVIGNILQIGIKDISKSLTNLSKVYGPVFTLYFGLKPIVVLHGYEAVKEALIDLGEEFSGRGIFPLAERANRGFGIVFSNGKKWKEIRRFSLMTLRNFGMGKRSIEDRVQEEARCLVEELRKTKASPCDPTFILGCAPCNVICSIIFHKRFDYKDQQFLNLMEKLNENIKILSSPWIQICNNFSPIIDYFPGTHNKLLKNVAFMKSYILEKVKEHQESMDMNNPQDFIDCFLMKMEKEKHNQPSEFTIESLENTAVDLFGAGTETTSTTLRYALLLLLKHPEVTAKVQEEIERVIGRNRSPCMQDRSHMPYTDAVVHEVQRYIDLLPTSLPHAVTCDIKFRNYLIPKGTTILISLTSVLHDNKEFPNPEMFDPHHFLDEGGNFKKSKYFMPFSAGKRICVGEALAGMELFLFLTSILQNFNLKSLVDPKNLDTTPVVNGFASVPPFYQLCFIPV
Sequence of Cytochrome P450 2D6 (P10635 whole entry): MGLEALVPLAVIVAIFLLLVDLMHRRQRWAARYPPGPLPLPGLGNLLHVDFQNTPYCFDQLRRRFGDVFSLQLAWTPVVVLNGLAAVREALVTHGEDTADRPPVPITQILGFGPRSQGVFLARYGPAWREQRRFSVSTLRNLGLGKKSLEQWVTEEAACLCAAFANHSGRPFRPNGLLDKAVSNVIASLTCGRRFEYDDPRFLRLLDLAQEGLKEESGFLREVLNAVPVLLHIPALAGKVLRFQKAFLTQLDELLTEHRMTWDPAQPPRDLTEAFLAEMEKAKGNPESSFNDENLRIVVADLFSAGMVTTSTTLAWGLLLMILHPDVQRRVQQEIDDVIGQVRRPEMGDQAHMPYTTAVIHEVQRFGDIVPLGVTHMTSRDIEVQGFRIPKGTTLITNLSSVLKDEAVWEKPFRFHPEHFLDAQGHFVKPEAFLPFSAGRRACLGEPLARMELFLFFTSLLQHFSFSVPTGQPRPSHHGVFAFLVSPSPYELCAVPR
Sequence of Cytochrome P450 2C19 (P33261 whole entry): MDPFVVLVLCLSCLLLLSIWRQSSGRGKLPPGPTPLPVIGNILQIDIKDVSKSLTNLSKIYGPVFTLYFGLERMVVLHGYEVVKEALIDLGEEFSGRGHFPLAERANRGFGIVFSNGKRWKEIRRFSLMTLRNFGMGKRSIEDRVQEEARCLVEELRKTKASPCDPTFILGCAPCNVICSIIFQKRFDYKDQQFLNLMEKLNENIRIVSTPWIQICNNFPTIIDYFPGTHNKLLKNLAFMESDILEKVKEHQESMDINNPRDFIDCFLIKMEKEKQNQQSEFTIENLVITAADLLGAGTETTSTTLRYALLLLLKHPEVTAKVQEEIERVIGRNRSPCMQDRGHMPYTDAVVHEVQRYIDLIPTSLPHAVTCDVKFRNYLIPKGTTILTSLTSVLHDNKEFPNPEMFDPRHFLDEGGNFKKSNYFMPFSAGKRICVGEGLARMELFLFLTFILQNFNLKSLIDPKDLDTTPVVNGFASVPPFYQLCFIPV
Sequence of Cytochrome P450 3A4 (P08684 whole entry): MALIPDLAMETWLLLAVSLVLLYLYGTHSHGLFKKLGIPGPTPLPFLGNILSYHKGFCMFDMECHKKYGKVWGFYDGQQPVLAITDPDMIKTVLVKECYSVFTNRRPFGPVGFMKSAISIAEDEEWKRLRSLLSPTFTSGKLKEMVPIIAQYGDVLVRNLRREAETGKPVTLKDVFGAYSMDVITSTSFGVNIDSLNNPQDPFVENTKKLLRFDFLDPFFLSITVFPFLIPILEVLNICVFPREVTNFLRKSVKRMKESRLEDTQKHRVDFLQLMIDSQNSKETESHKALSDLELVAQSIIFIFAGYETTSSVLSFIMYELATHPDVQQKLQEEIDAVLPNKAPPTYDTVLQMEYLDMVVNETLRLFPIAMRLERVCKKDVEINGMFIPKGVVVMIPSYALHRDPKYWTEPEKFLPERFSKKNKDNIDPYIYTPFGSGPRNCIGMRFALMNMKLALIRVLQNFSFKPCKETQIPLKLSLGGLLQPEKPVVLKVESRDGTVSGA
T1 sequence (P42262 whole entry, canonical isoform): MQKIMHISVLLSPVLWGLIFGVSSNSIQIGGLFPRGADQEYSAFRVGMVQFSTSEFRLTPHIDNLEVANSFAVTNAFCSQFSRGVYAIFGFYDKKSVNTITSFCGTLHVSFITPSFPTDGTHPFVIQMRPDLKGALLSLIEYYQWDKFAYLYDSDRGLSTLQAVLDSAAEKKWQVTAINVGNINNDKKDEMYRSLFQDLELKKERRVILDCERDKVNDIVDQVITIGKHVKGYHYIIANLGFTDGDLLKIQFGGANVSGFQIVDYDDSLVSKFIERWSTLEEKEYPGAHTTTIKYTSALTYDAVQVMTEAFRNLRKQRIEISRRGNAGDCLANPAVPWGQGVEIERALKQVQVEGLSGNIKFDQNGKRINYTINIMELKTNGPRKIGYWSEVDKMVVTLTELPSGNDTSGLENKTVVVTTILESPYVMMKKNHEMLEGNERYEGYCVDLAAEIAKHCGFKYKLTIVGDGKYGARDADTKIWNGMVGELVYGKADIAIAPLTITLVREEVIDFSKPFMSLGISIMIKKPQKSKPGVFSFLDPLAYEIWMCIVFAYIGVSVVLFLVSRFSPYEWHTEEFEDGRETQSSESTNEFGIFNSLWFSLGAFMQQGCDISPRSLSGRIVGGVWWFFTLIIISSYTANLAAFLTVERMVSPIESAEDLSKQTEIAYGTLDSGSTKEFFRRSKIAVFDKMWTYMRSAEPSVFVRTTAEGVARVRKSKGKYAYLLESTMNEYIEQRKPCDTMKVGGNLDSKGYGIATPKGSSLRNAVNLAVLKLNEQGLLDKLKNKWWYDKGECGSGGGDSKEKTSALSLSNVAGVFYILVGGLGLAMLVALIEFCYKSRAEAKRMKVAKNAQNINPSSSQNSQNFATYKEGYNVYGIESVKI

Row | Compound | EC50 (Glutamate receptor 2 [1]) [µM] | Brain tissue binding (% bound) (Brain [2]) [%] | Papp [3] [×10⁻⁶ cm/s] | IC50 (Cytochrome P450 3A4) [µM] | IC50 (Cytochrome P450 1A2) [µM] | fraction unbound [4] | Cmax [5] [ng/mL] | logD [6] | IC50 (Cytochrome P450 2C19) [µM] | AUC(0-t) [7] [ng·h/mL] | IC50 (Cytochrome P450 2D6) [µM] | IC50 (Cytochrome P450 2C9) [µM] | solubility kinetic [8] [µg/mL] | Activity (Glutamate receptor 2 [9]) [%] | IC50 [11] [µM] | logD [12] | further results
1 | O=C1CCCN1Cc1ccc(-n2nc(C(F)(F)F)c3c2COCC3)cc1 | 5.01 | 94.9 | 44 | > 10 | > 10 | 0.057 | 331 | 2.6 | > 10 | 824 | > 10 | > 10 | 123 (≈ 337 µM) | 116 | – | – | –
2 | O=C1CCCN1Cc1ccc(-n2nc(C(F)(F)F)c3c2CCOC3)cc1 | 10 | 87.9 | 47 | > 8 | > 8 | 0.16 | 808 | 2.4 | > 8 | 972 | > 8 | > 8 | 215 (≈ 588 µM) | 138 | – | – | CL/F [10]: 41 mL/min/kg
3 | O=C(c1ccc(-n2nc(C(F)(F)F)c3c2COCC3)cc1)N1CCCC1 | 100 | 95.5 | 49 | > 10 | > 10 | 0.067 | 225 | 2.6 | > 10 | 733 | > 10 | > 10 | 104 (≈ 285 µM) | 75 | – | – | CL/F [10]: 13 mL/min/kg
4 | O=S(=O)(NCc1ccc(-n2nc(C(F)(F)F)c3c2CCCC3)cc1)C1CC1 | 10 | – | – | – | – | – | – | – | – | – | – | – | 12 (≈ 30 µM) | 112 | > 10 | 3.2 | –
5 | CS(=O)(=O)NCc1ccc(-n2nc(C(F)(F)F)c3c2CCCC3)cc1 | 7.94 | 99.2 | 33.5 | – | – | 0.021 | – | – | – | – | – | – | 103 (≈ 276 µM) | 112 | > 10 | 2.5 | Drug uptake (Brain [13]): 5074 ng/g; Cmax [14]: 197 ng/mL; CL/F [15]: 43 mL/min/kg; Kp (in vivo): 1.6; Activity (Rattus norvegicus [16]): Non-toxic; AUC(0-t) [17]: 416 ng·h/mL
6 | O=C(c1ccc(-n2nc(C(F)(F)F)c3c2CCCC3)cc1)N1CCOCC1 | > 20 | 96.8 | 45.5 | – | – | 0.026 | – | – | – | – | – | – | 123 (≈ 324 µM) | 81 | > 10 | 3.1 | Drug uptake (Brain [13]): 7168 ng/g; Cmax [14]: 586 ng/mL; CL/F [15]: 14 mL/min/kg; Activity (Rattus norvegicus [18]): inactive; Kp (in vivo): 1.2; Activity (Rattus norvegicus [16]): Non-toxic; AUC(0-t) [17]: 1980 ng·h/mL
7 | CC(=O)Cc1ccc(-n2nc(C(F)(F)F)c3c2CCCC3)cc1 | 3.98 | – | – | ≤ 1 | ≤ 1 | – | – | – | 2 | – | ≤ 1 | ≤ 1 | 44 (≈ 137 µM) | 111 | ≤ 1 | 3 | –
8 | O=S1(=O)CCCN1Cc1ccc(-n2nc(C(F)(F)F)c3c2CCCC3)cc1 | 10 | 99.5 | 40 | – | – | 0.032 | – | – | – | – | – | – | 12 (≈ 30 µM) | 118 | > 10 | 3.3 | Cmax [14]: 136 ng/mL; CL/F [15]: 41 mL/min/kg; Kp (in vivo): 2.5; AUC(0-t) [17]: 364 ng·h/mL
9 | CN1CCc2c(C(F)(F)F)nn(-c3ccc(CN4CCCC4=O)cc3)c2C1 | 39.8 | 63 | 43 | > 10 | > 10 | 0.142 | 131 | 2 | > 10 | 294 | > 10 | > 10 | 93 (≈ 246 µM) | 102 | – | – | CL/F [10]: 22 mL/min/kg
10 | CN(Cc1ccc(-n2nc(C(F)(F)F)c3c2CCCC3)cc1)S(C)(=O)=O | 20 | – | – | – | – | – | – | – | – | – | – | – | 15 (≈ 38.7 µM) | 102 | > 10 | 3.3 | –
11 | CC(C)S(=O)(=O)NCc1ccc(-n2nc(C(F)(F)F)c3c2CCCC3)cc1 | 10 | – | – | – | – | – | – | – | – | – | – | – | 11 (≈ 27.4 µM) | 79 | > 10 | 2.8 | –
